Reference: the RNAGym collection of RNA variant scans (doi:10.1126/science.aae0568)
Fewer inactive variants are shown than the library holds.

B1: tRNA (parent)
chain: GUUCCGUUGGCGUAAUGGUAACGCGUCUCCCUCCUAAGGAGAAGACUGCGGGUUCGAGUCCCGUACGGAACG

Variants of: B1
Assay: yeast fitness relative to wild type (ratio to wild type); higher = fitter; tRNA-Arg(CCU), competitive growth, 37 C, YPD
In short: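 Variants of the tRNA-Arg(CCU) gene were chemically synthesised with a 3% per-site mutation rate across 69 sites and placed at the native genomic locus in Saccharomyces cerevisiae. Six parallel replicates of the pooled strains were competed in YPD at 37°C for 24 hours, and gene amplicons from the start and end populations were read by 100-nucleotide paired-end sequencing. Darwinian fitness relative to wild type was derived from changes in genotype frequencies. Genotypes required ≥ 100 starting reads, and estimates < 0.5 were set to 0.5.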

Row | Variant | yeast fitness
1 | C11U A14U A40G A42C A43G | ≤ 0.5
2 | C11U A21C A70G | ≤ 0.5
3 | C11G G39C U47C | ≤ 0.5
4 | C11G G17A C22U C27U C33G | ≤ 0.5
5 | C11G G51C A65G | 0.616
6 | C11G G18A G44U A65C | ≤ 0.5
7 | C11U A21U A69G | 0.712
8 | C11G U16A A21U G23C | 0.665
9 | C11U A14C G68A | 0.624
10 | C11U A20G U47G G58A | ≤ 0.5
11 | C11G G68A | 0.64
12 | C11G U28G A37G | ≤ 0.5
13 | C11G C46G C62A | ≤ 0.5
14 | C11G G39C G56C C61U | ≤ 0.5
15 | C11G G18C A69U | ≤ 0.5
16 | C11G G12C C49U C60G | ≤ 0.5
17 | C11G U16A C29U C66A | ≤ 0.5
18 | C11G U26A C27A C29G C46A G50A U59G | 0.73
19 | C11G G12A A21G G58A C62G | 0.532
20 | C11G G23C A36U G44C C62A | ≤ 0.5
21 | C11U A21U C22U | 0.673

Row | Variant | yeast fitness
22 | C11U A20U C24U C29A A70G | ≤ 0.5
23 | C11G G12A U19C | ≤ 0.5
24 | C11U A15U C60U G67C | ≤ 0.5
25 | C11G U16A A20G C30A | ≤ 0.5
26 | C11G C62U C66U | ≤ 0.5
27 | C11U A21C A42G C61U | ≤ 0.5
28 | C11G C49U C66U | ≤ 0.5
29 | C11G G18A A21C C49U | ≤ 0.5
30 | C11G G12A C22A A36C C61G A69C | ≤ 0.5
31 | C11U A21U A45U | 1.15
32 | C11G U16G C55A | ≤ 0.5
33 | C11U A20U C22A U53G | ≤ 0.5
34 | C11G U32G C33U A37U A65G | 0.627
35 | C11G U16A A42G A57U | ≤ 0.5
36 | C11U A15U A57G A69C | ≤ 0.5
37 | C11G U16A U47C | 0.655
38 | C11G U13C C27A U35A G48A U59C | ≤ 0.5
39 | C11G U13G G63A | ≤ 0.5
40 | C11G G17C G63A | ≤ 0.5
41 | C11G U16A A70U | 0.553
42 | C11U A15C C27A G39C G48A | 0.546

Row | Variant | yeast fitness
43 | C11U A21G C24A G52A C60A A69G | 0.523
44 | C11G G23C A36G A37G A70G | 0.55
45 | C11G C49U G63A | ≤ 0.5
46 | C11G U19A G25A C49U | ≤ 0.5
47 | C11G U28A G39A G48A G58C | 0.543
48 | C11G G48A A65U | 0.525
49 | C11U A21G A43C | 0.649
50 | C11G G17C C34A A43C G56C C61A A65C | ≤ 0.5
51 | C11G C55U C61A | 0.546
52 | C11U A15G C46A A57G | 0.629
53 | C11G U47A | 0.686
54 | C11G U47G | ≤ 0.5
55 | C11G U47C | 0.687
56 | C11G U16A C30A | 0.583
57 | C11G G12A A45C C46G G52A | ≤ 0.5
58 | C11G U19A C22G U59A | ≤ 0.5
59 | C11G G39A A40C C60U G68U | ≤ 0.5
60 | C11G U28A | ≤ 0.5
61 | C11U A15U A65U | ≤ 0.5
62 | C11U A15G G58C | 0.725
63 | C11U A21C A37U A42G A69C A70G | ≤ 0.5

Row | Variant | yeast fitness
64 | C11U A15G U32A | ≤ 0.5
65 | C11U A14G A21C C29U A37G C55U | ≤ 0.5
66 | C11G G18C | 0.611
67 | C11G U19C C34G C60A G67C | ≤ 0.5
68 | C11G U47A C62G C66G | ≤ 0.5
69 | C11U A15C C27G A70G | ≤ 0.5
70 | C11G U64A | 0.623
71 | C11G U64C | 0.567
72 | C11G U53C | 0.584
73 | C11U A15U C27U C60G | 0.563
74 | C11G U13G A65C | ≤ 0.5
75 | C11G G25A C30U A37C C46U | 0.568
76 | C11U A20U G44A C46A G52A C66U | ≤ 0.5
77 | C11U A15G U26G C33A C55G | ≤ 0.5
78 | C11G G12C A20C C24G G39C C60A | ≤ 0.5
79 | C11G G18A C24U | 0.542
80 | C11G C55A G63A | 0.553
81 | C11G C60G C61U | 0.555
82 | C11U A14U C34U | ≤ 0.5
83 | C11G G23A C46A G68U | 0.566
84 | C11G U16A C30A A69C | ≤ 0.5
